Source: ChEMBL document CHEMBL1159358, “Cytotoxic prenylflavanones from Taiwanese propolis” (J Nat Prod, 2003)
Converted amounts (≈) assume the structure as drawn. The source made the active and inactive calls. No cut-off for these calls is given here.

Tests used:
[1] = test system: Radical scavenging activity; test: Antioxidant activity against DPPH radical scavenging activity at 3.125 ug/ml; format: functional
Summary of the method: (§1)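 Scavenging of DPPH radical: sample in methanol (3.125, 6.25, 12.5, 25.0 µg/mL final) mixed 1:1 with 0.15 mM DPPH in methanol; absorbance change at 517 nm followed for 1 min. Percent scavenged = 100 × (A0 − Ai)/A0, A0 being initial DPPH absorbance.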

[2] = test system: Radical scavenging activity; test: Antioxidant activity against DPPH radical scavenging activity at 12.5 ug/ml; format: functional; summary of the method: as §1
Melanoma cell [3] = test: Cytotoxicity against human Melanoma cells after 24 hrs by trypan blue exclusion assay; format: functional, cell-based
Summary of the method: (§2)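 Human melanoma and C6 glioma cells grown in DMEM with 10% FBS and 1% penicillin/streptomycin, 37 °C, 5% CO2. Seeded at 1 × 10^5 cells/well and exposed to various compound concentrations for 24 h. Cells counted; viability by trypan blue exclusion.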

[4] = test system: Radical scavenging activity; test: Antioxidant activity against DPPH radical scavenging activity at 6.25 ug/ml; format: functional; summary of the method: as §1
[5] = test system: Radical scavenging activity; test: Antioxidant activity against DPPH radical scavenging activity; format: functional; summary of the method: as §1
HL-60 [6] = test: Cytotoxicity against human HL60 cells after 24 hrs by trypan blue exclusion assay; format: functional, cell-based; conditions: HL-60, 24 h
Summary of the method: (§3)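 HL-60 cells grown in RPMI 1640 with 10% FBS and 1% penicillin/streptomycin, 37 °C, 5% CO2. Seeded at 1 × 10^5 cells/well and exposed to various compound concentrations for 24 h. Cells counted; viability by trypan blue exclusion.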

[7] = test system: Radical scavenging activity; test: Antioxidant activity against DPPH radical scavenging activity at 25 ug/ml; format: functional; summary of the method: as §1
C6 [8] = test: Cytotoxicity against rat C6 cells after 24 hrs by trypan blue exclusion assay; format: functional, cell-based; conditions: C6, 24 h; summary of the method: as §2
Melanoma cell [9] = test: Induction of apoptosis in human Melanoma cells assessed as accumulation at subG1 at 15 ug/mL after 6 hrs by flow cytometry analysis
C6 [10] = test: Cytotoxicity against rat C6 cells at >15 ug/m after 24 hrs by trypan blue exclusion assay; format: functional, cell-based; summary of the method: as §2
Melanoma cell [11] = test: Induction of apoptosis in human Melanoma cells assessed as accumulation at subG1 at 15 uM after 24 hrs by flow cytometry analysis; format: functional; conditions: in the assay text read “15 ug/mL” for “15 uM”
Summary of the method: (§4)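 Melanoma cells (1 × 10^6 per 60 mm dish) preincubated 12 h, then exposed to 15 µg/mL compound or DMSO for 0, 3, 6, 12 or 24 h. Cells fixed in ice-cold ethanol at −20 °C overnight, treated with Triton X-100/RNase A 30 min at 37 °C, stained with propidium iodide. Sub-G1 (lower DNA content) fraction measured by flow cytometry.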

HL-60 [12] = test: Cytotoxicity against human HL60 cells at >15 ug/ml after 24 hrs by trypan blue exclusion assay; format: functional, cell-based; summary of the method: as §3
HL-60 (Homo sapiens) = test: Induction of apoptosis in human HL-60 cells assessed as DNA fragmentation at 5 ug/ml after 24 hrs by agarose gel electrophoresis
Melanoma cell [13] = test: Induction of apoptosis in human Melanoma cells assessed as accumulation at subG1 at 15 ug/mL after 3 hrs by flow cytometry analysis
Melanoma cell [14] = test: Induction of apoptosis in human Melanoma cells assessed as accumulation at subG1 at 15 uM after 12 hrs by flow cytometry analysis; format: functional; conditions: in the assay text read “15 ug/mL” for “15 uM”; summary of the method: as §4

Row | IC50 [5] [µg/mL] | Compound | Activity [1] [%] | Activity [2] [%] | IC50 (Melanoma cell [3]) [µg/mL] | Activity [4] [%] | IC50 (HL-60 [6]) [µg/mL] | Activity [7] [%] | IC50 (C6 [8]) [µg/mL] | Activity (Melanoma cell [9]) [%] | Activity (C6 [10]) | Activity (Melanoma cell [11]) [%] | Activity (HL-60 [12]) | Activity (HL-60 (Homo sapiens)) | Activity (Melanoma cell [13]) [%] | Activity (Melanoma cell [14]) [%]
1 | 9 (≈ 20.3 µM) | C/C(=C\Cc1cc([C@@H]2CC(=O)c3c(O)cc(O)cc3O2)cc(O)c1O)CCCC(C)(C)O [PROPOLIN B] | 18.3 | 85.7 | 7.5 (≈ 16.9 µM) | 36.7 | 7.5 (≈ 16.9 µM) | 94.7 | 4 (≈ 9.04 µM) |  |  |  |  |  |  | 
2 | 5 (≈ 11.3 µM) | C/C(=C/Cc1c([C@@H]2CC(=O)c3c(O)cc(O)cc3O2)ccc(O)c1O)CCCC(C)(C)O [PROPOLIN A] | 36 | 92.1 | 6 (≈ 13.6 µM) | 72.2 | 7.5 (≈ 16.9 µM) | 99.5 | 3.5 (≈ 7.91 µM) | 15.22 | Active | 40.95 | Active | Active | 15.01 | 23.93
3 |  | O=C(/C=C/c1ccc(O)c(O)c1)OCCc1ccccc1 | 39.1 | 98.5 |  | 85.5 |  | 99.8 |  |  |  |  |  |  |  | 
